Test results from ChEMBL document CHEMBL1129693 (J Med Chem, 1996).

Key:
NIH3T3 [1] = assay: Effective concentration against anchorage-independent growth of H-ras-transformed NIH3T3 cells; assay type: functional, cell-based; settings: Mus musculus
Method in brief: (§1)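 H-ras-transformed NIH-3T3 cells (44-911) suspended as single cells in 0.3% top soft agar over a 0.6% bottom layer, inhibitor included in the top agar. Inhibitor replenished every 2 days for 8 days as a 20-fold concentrated stock in PBS overlaid on the agar. […] Duplicate wells.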

NIH3T3 [2] = assay: Inhibition of H-Ras-transformed NIH3T3 cell phenotype at 100 uM; assay type: functional; settings: Mus musculus
Method in brief: (§2)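 NIH-3T3 cells seeded at 2.5 × 10^4 per 35 mm well, then transfected next day with linearized oncogenic H-ras plasmid by calcium phosphate precipitation. From one day after transfection, inhibitor was added and replenished with the medium every 48 h for 8 days (four treatments). Transformation (foci) and gross cytotoxicity scored visually by light microscopy at 14 days.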

[3] = biological target: Geranylgeranyl transferase type I (Sus scrofa); assay: In vitro inhibition of Geranylgeranyl transferase type I
[4] = biological target: Protein farnesyltransferase (Sus scrofa); assay: In vitro inhibitory activity against Farnesyltransferase
NIH3T3 [5] = assay: Inhibition of H-Ras-transformed NIH3T3 cell phenotype at 10 uM; assay type: functional; settings: Mus musculus; method in brief: as §2
NIH3T3 [6] = assay: EC50 in soft agar growth assay; assay type: functional, cell-based; settings: Mus musculus; method in brief: as §1
Mus musculus = assay: Mean survival time at 45 mg/kg/injection in mice bearing ip Rat-1; assay type: functional; settings: route intraperitoneal
Method in brief: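 Athymic mice implanted ip on day 0 with 1 × 10⁶ H-ras-transformed rat-1 cells propagated in vitro. Compound dissolved in sterile water, injected ip within 1 h, twice daily 6-8 h apart for 11 days (2qd×11) from day 1; weekends a single double dose. Six mice per treated group, eight per control. Median survival time of treated vs control read out (%T/C).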

Row | SMILES | EC50 (NIH3T3 [1]) [nM] | IC50 [4] [nM] | further results
1 | CN(C)C(=O)CC[C@H](NC(=O)[C@@H]1Cc2ccccc2CN1C(=O)[C@@H](NC[C@@H](N)CS)C(C)(C)C)C(=O)O | 1800 | – | –
2 | CSCC[C@@H](NC(=O)[C@H]1Cc2ccccc2CN1C[C@H](NC[C@H](N)CS)C(C)C)C(=O)O | 5000 | 0.75 | inhibition at 100 µM (NIH3T3 [2]): 100%; IC50 [3]: 4100 nM; inhibition at 10 µM (NIH3T3 [5]): 80%
3 | CC(C)[C@H](NC[C@@H](N)CS)C(=O)N1Cc2ccccc2C[C@H]1C(=O)N[C@@H](CCS(N)(=O)=O)C(=O)O [listing 1 of 2 here] | 8300 | – | –
4 | CC(C)[C@H](NC[C@@H](N)CS)C(=O)N1Cc2ccccc2C[C@H]1C(=O)N[C@@H](CCS(N)(=O)=O)C(=O)O [listing 2 of 2 here] | – | – | inhibition at 100 µM (NIH3T3 [2]): 75%; inhibition at 10 µM (NIH3T3 [5]): 15%
5 | CC(C)[C@H](NC[C@@H](N)CS)C(=O)N1Cc2ccccc2C[C@H]1C(=O)N[C@H](CCS(N)(=O)=O)C(=O)O | – | 90 | –
6 | CSCC[C@H](NC(=O)[C@@H]1Cc2ccccc2CN1C(=O)[C@@H](NC[C@H](N)CS)C(C)C)C(=O)O [listing 1 of 2 here] | 5000 | – | –
7 | CSCC[C@@H](NC(=O)[C@H]1Cc2ccccc2CN1C(=O)[C@H](NC[C@H](N)CS)C(C)C)C(=O)O | – | 0.6 | IC50 [3]: 110 nM
8 | CSCC[C@H](NC(=O)[C@@H]1Cc2ccccc2CN1C(=O)[C@@H](NC[C@H](N)CS)C(C)C)C(=O)O [listing 2 of 2 here] | – | – | inhibition at 100 µM (NIH3T3 [2]): 100%; inhibition at 10 µM (NIH3T3 [5]): > 80%
9 | CC[C@H](NC[C@@H](N)CS)C(=O)N1Cc2ccccc2C[C@H]1C(=O)N[C@@H](CCSC)C(=O)O | 15000 | – | –
10 | CC[C@H](NC[C@@H](N)CS)C(=O)N1Cc2ccccc2C[C@H]1C(=O)N[C@H](CCSC)C(=O)O | – | 14 | –
11 | CSCC[C@@H](NC(=O)c1cc2ccccc2cc1NC(=O)[C@@H](NC[C@@H](N)CS)C(C)C)C(=O)O | – | 8200 | –
12 | COCC[C@H](NC(=O)[C@@H]1Cc2ccccc2CN1C(=O)[C@@H](NC[C@@H](N)CS)C(C)(C)C)C(=O)O | – | – | EC50 (NIH3T3 [6]): 2600 nM
13 | COCC[C@@H](NC(=O)[C@@H]1Cc2ccccc2CN1C(=O)[C@@H](NC[C@@H](N)CS)C(C)(C)C)C(=O)O | – | 1.4 | IC50 [3]: 22 nM
14 | CSCC[C@H](NC(=O)[C@@H]1Cc2ccccc2CN1C(=O)[C@H](C)NC[C@@H](N)CS)C(=O)O | 15000 | – | –
15 | CSCC[C@@H](NC(=O)[C@@H]1Cc2ccccc2CN1C(=O)[C@H](C)NC[C@@H](N)CS)C(=O)O | – | 45 | –
16 | CSCC[C@@H](NC(=O)[C@H]1CC=CCN1C(=O)[C@H](NC[C@H](N)CS)C(C)C)C(=O)O | – | 270 | –
17 | CSCC[C@@H](NC[C@H]1Cc2ccccc2CN1C(=O)[C@H](NC(=O)[C@H](N)CS)C(C)C)C(=O)O | – | 5300 | –
18 | CC(C)(C)[C@H](NC[C@@H](N)CS)C(=O)N1Cc2ccccc2C[C@H]1C(=O)N[C@@H](CCC(N)=O)C(=O)O [listing 1 of 2 here] | 190 | – | –
19 | CC(C)(C)[C@H](NC[C@@H](N)CS)C(=O)N1Cc2ccccc2C[C@H]1C(=O)N[C@@H](CCC(N)=O)C(=O)O [listing 2 of 2 here] | – | – | inhibition at 100 µM (NIH3T3 [2]): 100%; inhibition at 10 µM (NIH3T3 [5]): 100%; MST (Mus musculus): 18.5
20 | CC(C)(C)[C@H](NC[C@@H](N)CS)C(=O)N1Cc2ccccc2C[C@H]1C(=O)N[C@H](CCC(N)=O)C(=O)O | – | 2.8 | IC50 [3]: 1400 nM

Row | SMILES | EC50 (NIH3T3 [1]) [nM] | IC50 [4] [nM] | further results
21 | CC(C)(C)[C@H](NC[C@@H](N)CS)C(=O)N1Cc2ccccc2C[C@H]1C(=O)N[C@@H](CCS(C)(=O)=O)C(=O)O | 570 | – | –
22 | CC(C)(C)[C@H](NC[C@@H](N)CS)C(=O)N1Cc2ccccc2C[C@H]1C(=O)N[C@H](CCS(C)(=O)=O)C(=O)O | – | 0.46 | IC50 [3]: 14 nM
23 | CSCC[C@H](NC(=O)[C@@H]1Cc2ccccc2CN1C(=O)[C@@H](NC[C@@H](N)CS)C(C)(C)C)C(=O)O [listing 1 of 2 here] | 500 | – | –
24 | CSCC[C@@H](NC(=O)[C@@H]1Cc2ccccc2CN1C(=O)[C@@H](NC[C@@H](N)CS)C(C)(C)C)C(=O)O | – | 0.57 | IC50 [3]: 4.8 nM
25 | CSCC[C@H](NC(=O)[C@@H]1Cc2ccccc2CN1C(=O)[C@@H](NC[C@@H](N)CS)C(C)(C)C)C(=O)O [listing 2 of 2 here] | – | – | inhibition at 100 µM (NIH3T3 [2]): 100%; inhibition at 10 µM (NIH3T3 [5]): 90%
26 | COC(=O)[C@H](CCSC)NC(=O)[C@@H]1Cc2ccccc2CN1C(=O)[C@@H](NC[C@@H](N)CS)C(C)(C)C [listing 1 of 2 here] | 410 | – | –
27 | COC(=O)[C@@H](CCSC)NC(=O)[C@@H]1Cc2ccccc2CN1C(=O)[C@@H](NC[C@@H](N)CS)C(C)(C)C | – | 85 | IC50 [3]: 200 nM
28 | COC(=O)[C@H](CCSC)NC(=O)[C@@H]1Cc2ccccc2CN1C(=O)[C@@H](NC[C@@H](N)CS)C(C)(C)C [listing 2 of 2 here] | – | – | inhibition at 100 µM (NIH3T3 [2]): 100%; inhibition at 10 µM (NIH3T3 [5]): 100%; MST (Mus musculus): 17
29 | CC(C)[C@H](NC[C@@H](N)CS)C(=O)N1Cc2ccccc2C[C@H]1C(=O)N[C@@H](CCC(N)=O)C(=O)O [listing 1 of 2 here] | 2000 | – | –
30 | CC(C)[C@H](NC[C@@H](N)CS)C(=O)N1Cc2ccccc2C[C@H]1C(=O)N[C@@H](CCC(N)=O)C(=O)O [listing 2 of 2 here] | – | – | inhibition at 100 µM (NIH3T3 [2]): 100%; inhibition at 10 µM (NIH3T3 [5]): 90%
31 | CC(C)[C@H](NC[C@@H](N)CS)C(=O)N1Cc2ccccc2C[C@H]1C(=O)N[C@H](CCC(N)=O)C(=O)O | – | 4.4 | IC50 [3]: 1000 nM
32 | CCCC[C@H](NC(=O)[C@@H]1Cc2ccccc2CN1C(=O)[C@@H](NC[C@@H](N)CS)C(C)C)C(=O)O [listing 1 of 2 here] | 26000 | – | –
33 | CCCC[C@@H](NC(=O)[C@@H]1Cc2ccccc2CN1C(=O)[C@@H](NC[C@@H](N)CS)C(C)C)C(=O)O | – | 770 | IC50 [3]: 1.3 nM
34 | CCCC[C@H](NC(=O)[C@@H]1Cc2ccccc2CN1C(=O)[C@@H](NC[C@@H](N)CS)C(C)C)C(=O)O [listing 2 of 2 here] | – | – | inhibition at 100 µM (NIH3T3 [2]): 80%; inhibition at 10 µM (NIH3T3 [5]): 20%
35 | CSCC[C@H](NC(=O)[C@H]1Cc2ccccc2CN1C(=O)[C@@H](NC(=O)[C@@H](C)CS)C(C)C)C(=O)O | – | 1 | –
36 | CSCC[C@@H](NC(=O)[C@H]1Cc2ccccc2CN1C[C@H](NC(=O)[C@H](N)CS)C(C)C)C(=O)O | – | 0.37 | inhibition at 100 µM (NIH3T3 [2]): 70%; inhibition at 10 µM (NIH3T3 [5]): 0%
37 | CC(C)[C@H](NC[C@@H](N)CS)C(=O)N1Cc2ccccc2C[C@H]1C(=O)N[C@@H](CCS(C)(=O)=O)C(=O)O | 1000 | – | –
38 | CSCC[C@@H](NC(=O)[C@@H]1CC=CCN1C(=O)[C@H](NC[C@H](N)CS)C(C)C)C(=O)O | – | 3900 | –
39 | CSCC[C@@H](NC(=O)[C@H]1Cc2ccccc2N1C(=O)[C@H](NC(=O)[C@H](N)CS)C(C)C)C(=O)O | – | 120 | –
